Reference: paper PMC11078286 (Therapeutic Drug Monitoring, 2024)

What was measured:
Long-term stability [1] = type: in vitro ADME, human; settings: DBS, Long-term (−80 degrees) for 30 d, n = 6
Autosampler [2] = type: in vitro ADME, human; settings: DBS, n = 6
Procedure, shortened: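 DBS QC samples were made by filling hemaPEN capillaries from a blood drop onto precut disks and drying 1 hour at RT. Each spot (2.74 μL) was extracted in 350 µL ACN plus I.S. (30 ng/mL), vortexed, centrifuged at 15,000g, then shaken 1 hour at RT. Processed extracts were held in the autosampler at 4°C for 24 hours. Six replicates were read by UHPLC-MS/MS in positive MRM mode, with relative error taken against nominal.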

Freeze–thaw stability [3] = type: in vitro ADME, human; settings: DBS, 3 F/T cycles, n = 6
Procedure, shortened: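 QC samples were kept 8 hours at RT, then put through 3 freeze–thaw cycles: thaw 2 hours at RT, refreeze at −80°C for at least 12 hours. Plasma (20 µL) with I.S. was protein-precipitated with water/ACN and centrifuged 15,000g for 10 min. A DBS spot was extracted in ACN with I.S. and centrifuged 15,000g for 5 min. Six replicates were run on UHPLC-MS/MS, with relative error versus nominal.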

CYP3A4 = settings: preclinical data; cited from earlier work
[4] = ref Rood et al, 30; cited from earlier work
[5] = Bland–Altman comparison of plasma and hemaPEN DBS concentrations; type: in vivo, human; settings: 15 patients with NSCLC
Procedure, shortened: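 Paired trough samples came from each patient: a finger-prick hemaPEN DBS, and venous EDTA blood drawn within 10 min that was spun at 2000g for 10 min, with plasma stored at −80°C. Both matrices were quantified by UHPLC-MS/MS, with AZ7550 calibrated using the labelled [¹³C²H₃] standard. Plasma and DBS values were compared by Bland–Altman analysis, with limits of agreement at ±1.96 SD of the mean difference.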

EGFR/T790M = settings: cited from earlier work
Autosampler [6] = type: in vitro ADME, human; settings: plasma, n = 6
Freeze–thaw stability [7] = type: in vitro ADME, human; settings: plasma, 3 F/T cycles, n = 6
Long-term stability [8] = type: in vitro ADME, human; settings: plasma, Long-term (−80 degrees) for 30 d, n = 6
Procedure, shortened: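 QC samples were stored at −80°C for 30 days before analysis. Plasma (20 µL) with I.S. (30 ng/mL) was precipitated with 150 µL water and 650 µL ACN, vortexed 5 min and centrifuged at 15,000g for 10 min. A hemaPEN DBS spot was extracted in 350 µL ACN with I.S. and centrifuged at 15,000g for 5 min. There were six replicates, 1 µL was injected for UHPLC-MS/MS MRM, and relative error was calculated versus nominal.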

SMILES: C=CC(=O)Nc1cc(Nc2nccc(-c3cn(C)c4ccccc34)n2)c(OC)cc1N(C)CCN(C)C [Osimertinib]
- Mean (measured concentration, stability) (Long-term stability [1]; nominal 1 ng/mL (LLOQ)): 1.1
- RE (stability) (Long-term stability [1]; nominal 1 ng/mL (LLOQ)): 10.68%
- Mean (measured concentration, stability) (Long-term stability [1]; nominal 3 ng/mL (LQC)): 2.91
- RE (stability) (Long-term stability [1]; nominal 3 ng/mL (LQC)): 0.14%
- Mean (measured concentration, stability) (Long-term stability [1]; nominal 30 ng/mL (MQC)): 30.08
- RE (stability) (Long-term stability [1]; nominal 30 ng/mL (MQC)): −2.18%
- Mean (measured concentration, stability) (Long-term stability [1]; nominal 270 ng/mL (HQC)): 269.97
- RE (stability) (Long-term stability [1]; nominal 270 ng/mL (HQC)): 0.71%
- Mean (measured concentration, stability) (Autosampler [2]; nominal 1 ng/mL (LLOQ)): 1.07
- RE (stability) (Autosampler [2]; nominal 1 ng/mL (LLOQ)): 7.15%
- Mean (measured concentration, stability) (Autosampler [2]; nominal 3 ng/mL (LQC)): 2.96
- RE (stability) (Autosampler [2]; nominal 3 ng/mL (LQC)): −1.11%
- Mean (measured concentration, stability) (Autosampler [2]; nominal 30 ng/mL (MQC)): 29.31
- RE (stability) (Autosampler [2]; nominal 30 ng/mL (MQC)): −2.7%
- Mean (measured concentration, stability) (Autosampler [2]; nominal 270 ng/mL (HQC)): 271.88
- RE (stability) (Autosampler [2]; nominal 270 ng/mL (HQC)): 0.69%
- Mean (measured concentration, stability) (Freeze–thaw stability [3]; nominal 1 ng/mL (LLOQ)): 1.06
- RE (stability) (Freeze–thaw stability [3]; nominal 1 ng/mL (LLOQ)): 8.95%
- Mean (measured concentration, stability) (Freeze–thaw stability [3]; nominal 3 ng/mL (LQC)): 3.01
- RE (stability) (Freeze–thaw stability [3]; nominal 3 ng/mL (LQC)): −0.43%
- Mean (measured concentration, stability) (Freeze–thaw stability [3]; nominal 30 ng/mL (MQC)): 29.34
- RE (stability) (Freeze–thaw stability [3]; nominal 30 ng/mL (MQC)): −2.24%
- Mean (measured concentration, stability) (Freeze–thaw stability [3]; nominal 270 ng/mL (HQC)): 271.92
- RE (stability) (Freeze–thaw stability [3]; nominal 270 ng/mL (HQC)): 0.24%
- Metabolizing enzyme (CYP3A4): principally metabolized by cytochrome P450 (CYP3A4)
- Degradation at RT [4]: rapid degradation
- Mean concentration difference between plasma and hemaPEN DBS (Bland–Altman) [5]: 0.4%
- Greater potency toward mutated EGFR/T790M than wild-type EGFR (EGFR/T790M): 200 ×
- Mean (measured concentration, stability) (Autosampler [6]; nominal 1 ng/mL (LLOQ)): 1.04
- RE (stability) (Autosampler [6]; nominal 1 ng/mL (LLOQ)): 7.21%
- Mean (measured concentration, stability) (Autosampler [6]; nominal 3 ng/mL (LQC)): 2.96
- RE (stability) (Autosampler [6]; nominal 3 ng/mL (LQC)): −1.01%
- Mean (measured concentration, stability) (Autosampler [6]; nominal 30 ng/mL (MQC)): 29.32
- RE (stability) (Autosampler [6]; nominal 30 ng/mL (MQC)): −2.3%
- Mean (measured concentration, stability) (Autosampler [6]; nominal 270 ng/mL (HQC)): 279.56
- RE (stability) (Autosampler [6]; nominal 270 ng/mL (HQC)): 0.58%
- Mean (measured concentration, stability) (Freeze–thaw stability [7]; nominal 1 ng/mL (LLOQ)): 1.14
- RE (stability) (Freeze–thaw stability [7]; nominal 1 ng/mL (LLOQ)): 10.47%
- Mean (measured concentration, stability) (Freeze–thaw stability [7]; nominal 3 ng/mL (LQC)): 3.02
- RE (stability) (Freeze–thaw stability [7]; nominal 3 ng/mL (LQC)): 0.07%
- Mean (measured concentration, stability) (Freeze–thaw stability [7]; nominal 30 ng/mL (MQC)): 28.84
- RE (stability) (Freeze–thaw stability [7]; nominal 30 ng/mL (MQC)): −3.85%
- Mean (measured concentration, stability) (Freeze–thaw stability [7]; nominal 270 ng/mL (HQC)): 269.25
- RE (stability) (Freeze–thaw stability [7]; nominal 270 ng/mL (HQC)): −0.27%
- Mean (measured concentration, stability) (Long-term stability [8]; nominal 1 ng/mL (LLOQ)): 1.15
- RE (stability) (Long-term stability [8]; nominal 1 ng/mL (LLOQ)): 15.47%
- Mean (measured concentration, stability) (Long-term stability [8]; nominal 3 ng/mL (LQC)): 2.91
- RE (stability) (Long-term stability [8]; nominal 3 ng/mL (LQC)): −2.7%
- Mean (measured concentration, stability) (Long-term stability [8]; nominal 30 ng/mL (MQC)): 29.39
- RE (stability) (Long-term stability [8]; nominal 30 ng/mL (MQC)): −2.02%
- Mean (measured concentration, stability) (Long-term stability [8]; nominal 270 ng/mL (HQC)): 270.31
- RE (stability) (Long-term stability [8]; nominal 270 ng/mL (HQC)): 0.11%
